The source of these data is ChEMBL document CHEMBL1821706, “Unprecedented citrinin trimer tricitinol B functions as a novel topoisomerase IIα inhibitor” (J Med Chem, 2011).

As usually defined, the IC50 is the midpoint of a concentration-inhibition curve.

The structures appear in SMILES notation.

Experiment [1] deals with KB. Nature of the experiment: Cytotoxicity against human KB cells after 72 hrs by SRB assay. The format is functional, cell-based. Put shortly:
(§1)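 Adherent human tumour lines were seeded and exposed in triplicate to graded compound concentrations at 37 °C for 72 h. Growth was read by sulforhodamine B staining. IC50 (50% growth inhibition) was obtained by the Logit method from at least three independent experiments and reported as mean ± SD.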
Background: In SRB staining, fixed cells bind dye roughly in proportion to their protein.

Experiment [2] relates to HL-60. In words: Cytotoxicity against human HL60 cells after 72 hrs by MTT assay. In kind it is functional, cell-based. The conditions noted are these: HL-60, 72 h. Put shortly:
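Cells were treated in triplicate with graded concentrations for 72 h at 37 °C and read by MTT. IC50 is the concentration giving 50% growth inhibition, derived by the Logit method from at least three independent experiments and given as mean ± SD.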
(In general: Formazan colour is commonly taken as a measure of viable cells.)

Experiment [3] deals with HCT-116. Nature of the experiment: Cytotoxicity against human HCT116 cells after 72 hrs by SRB assay. In kind it is functional, cell-based. Particulars: HCT-116, 72 h. Summed up: as §1
The subject of experiment [4] is KB. In words: Drug resistance index, ratio of IC50 for vincristine-resistant human KB cells to IC50 for human KB cells. The format is functional.
For experiment [5], the system named is KB. Nature of the experiment: Cytotoxicity against vincristine-resistant human KB cells over expressing P-glycoprotein after 72 hrs by SRB assay. The format is functional, cell-based. Summed up: as §1

`CC1=C2C(=CO[C@H](C)[C@H]2C)C(O)=C(C(=O)O)C1=O` [CITRININ]: the IC50 in experiment [1], in experiment [2] and in experiment [3] was > 10 µM in each case.
Turning to `Cc1c(O)cc(O)c2c1[C@H](C)[C@@H](C)OC2` [DECARBOXYDIHYDROCITRININ], the IC50 in experiment [1], in experiment [2] and in experiment [3] was > 10 µM throughout.
`Cc1c2c(c3oc4cc(=O)c(C)c5c-4c(c3c1O)O[C@H](C)[C@H]5C)O[C@H](C)[C@H]2C` [DICITRININ A]: the IC50 in experiment [1], in experiment [2] and in experiment [3] was > 10 µM each time.
With `COC1O[C@H](C)[C@@H](C)c2c(C)c(O)c3c(c21)Oc1cc(O)c(C)c2c1[C@H]3O[C@H](C)[C@H]2C` (stereo partly drawn) [DICITRINOL A], the IC50 was 5.05 µM in experiment [1], 5.98 µM in experiment [2] and 4.54 µM in experiment [3].
For `COC1O[C@H](C)[C@@H](C)c2c(C)c3c(c(O)c21)[C@@H]1O[C@H](C)[C@@H](C)c2c(C)c(O)cc(c21)O3` (stereo partly drawn) [DICITRINOL B] the same measures were 5.15 µM, 6.06 µM and 5.8 µM.
Take `Cc1c(O)c(C(=O)O)c(O)c2c1[C@H](C)[C@@H](C)OC2=O` [DIHYDROCITRINONE]: the IC50 in experiment [1], in experiment [2] and in experiment [3] was > 10 µM in each case.
For `Cc1c2c(c3oc4cc(=O)c(C)c5c-4c(c3c1O)O[C@H](C)[C@H]5C)CO[C@H](C)[C@H]2C` [OXODICITRINOL A], the 50% inhibitory concentration (IC50) was > 10 µM in experiment [1], 8.91 µM in experiment [2] and > 10 µM in experiment [3].
For the compound `Cc1c(O)c2c(c3c1[C@H](C)[C@@H](C)O3)Oc1cc(O)c(C)c3c1[C@H]2O[C@H](C)[C@H]3C` [PENICITRINOL A], the IC50 in experiment [1], in experiment [2] and in experiment [3] was > 10 µM in each case.
Regarding `CO[C@@]12O[C@H](C)[C@@H](C)C1=C(C)C(=O)C1=C2Oc2cc(O)c(C)c3c2[C@H]1O[C@H](C)[C@H]3C` [PENICITRINOL B], the half-inhibitory concentration (IC50) in experiment [1], in experiment [2] and in experiment [3] was > 10 µM each time.
Consider `CO[C@@]12O[C@H](C)[C@@H](C)C1=C(C)C1=C(C2=O)[C@@H]2O[C@H](C)[C@@H](C)c3c(C)c(O)cc(c32)O1` [PENICITRINOL F], for which the IC50 in experiment [1], in experiment [2] and in experiment [3] was > 10 µM in each case.
Turning to `CO[C@@]12Oc3cc(O)c(C)c([C@H](C)[C@@H](C)O)c3C=C1C(=O)C(C)=C1[C@H](C)[C@@H](C)O[C@]12O` [PENICITRINOL G], the concentration for half-maximal inhibition (IC50) in experiment [1], in experiment [2] and in experiment [3] was > 10 µM throughout.
`CC1=C2[C@H](C)[C@@H](C)O[C@@]2(O)[C@]2(O)Oc3cc(O)c(C)c([C@H](C)[C@@H](C)O)c3C=C2C1=O` [PENICITRINOL H]: the IC50 in experiment [1], in experiment [2] and in experiment [3] was > 10 µM each time.
As to `Cc1oc2c(c1C)c(C)c(O)c1c3c4c(c(C)c(=O)cc-4oc12)[C@H](C)[C@@H](C)O3` [PENICITRINONE B], the half-inhibitory concentration (IC50) in experiment [1], in experiment [2] and in experiment [3] was > 10 µM throughout.
In the case of `Cc1c(O)cc(O)cc1[C@H](C)[C@@H](C)O` [PHENOL A], the half-maximal inhibitory concentration (IC50) in experiment [1], in experiment [2] and in experiment [3] was > 10 µM throughout.
For the compound `CO[C@H]1O[C@H](C)[C@@H](C)c2c(C)c(O)c3c(c21)Oc1c([C@H]2O[C@H](C)[C@@H](C)c4c(C)c(O)cc(O)c42)c(O)c(C)c2c1[C@H]3O[C@H](C)[C@H]2C` [TRICITRINOL A], the IC50 in experiment [1] is > 10 µM; in experiment [2], 8.17 µM; in experiment [3] it was 8.57 µM.
For the compound `CC[C@]1(O)C[C@H]2CN(CCc3c([nH]c4ccccc34)[C@@](C(=O)OC)(c3cc4c(cc3OC)N(C=O)[C@H]3[C@@](O)(C(=O)OC)[C@H](OC(C)=O)[C@]5(CC)C=CCN6CC[C@]43[C@@H]65)C2)C1` [VINCRISTINE], the “Ratio IC50” value in experiment [4] was 55.97. The results for the IC50 in experiment [5] and in experiment [1] were 1290 nM and 0.02 µM, respectively.
